Assay results pooled from the literature.
Protocols differ between the studies behind these lines.
Organism: Plasmodium falciparum
Read-out: parasite growth
Notes: blood stage

COc1cc(C=C(C(=O)/C=C/c2ccc(O)c(OC)c2)C(=O)/C=C/c2ccc(O)c(OC)c2)ccc1O  EC50 (3D7): 1790 nM
CCC1=C(CC)/C(=C/c2[nH]c(Cc3ccc(OC(F)(F)F)cc3)cc2Cc2ccc(OC(F)(F)F)cc2)N=C1c1ccc[nH]1  IC50 (SYBR Green; D6; 72 h): 2040 nM
COc1cc(/C=C2\CCC/C(=C\c3ccc(O)c(OC)c3)C2=O)ccc1O  EC50 (3D7): 200 nM
CC(=O)[C@@]1(O)[C@H](O)C[C@H]2[C@@H]3CCC4=CC(=O)CC[C@]4(C)[C@H]3CC[C@@]21C  IC50 (SYBR Green; 3D7): 142 nM
Cc1ccc(Oc2ccc(NC(=O)COc3ccccc3N3CCCC3=O)cc2)cc1  EC50 (3D7; 72 h): 1570 nM
CCc1nnc(-c2ccc3ccn(CC(=O)Nc4cc(OC)c(OC)c(OC)c4)c3c2)o1  EC50 (DD2; 72 h): 194 nM
CCN(CC)CCOc1ccc2c(c1)C(=O)c1cc(OCCN(CC)CC)ccc1-2  IC50 (SYBR Green; 3D7): 1540 nM
COc1cc(/C=C/c2cc(/C=C/c3ccc(O)c(OC)c3)n(-c3cccc([N+](=O)[O-])c3)n2)ccc1O  EC50 (3D7): 820 nM
CCN(c1ccc(C)cc1)c1ccc(NC(=O)CN(C)c2ccccc2N2CCCC2=O)cc1  EC50 (3D7; 72 h): 19 nM
CNCC[C@H](Oc1cccc2ccccc12)c1cccs1  IC50 (NF54): 706 nM
CC(C)N(c1ccc(C#N)cc1)c1ccc(NC(=O)CN(C)c2ccccc2N2CCCC2=O)c(F)c1  EC50 (3D7; 72 h): 44 nM
Cc1[nH]c(/C=C2\N=C(c3ccc[nH]3)C=C2OCc2ccccc2)cc1Cc1ccc(Cl)cc1  IC50 (SYBR Green; D6; 72 h): 9.98 nM
CO[C@H]1/C=C/O[C@@]2(C)Oc3c(C)c(O)c4c(O)c(c(/C=N/N5CCN(C6CCCC6)CC5)c(O)c4c3C2=O)NC(=O)/C(C)=C\C=C\[C@H](C)[C@H](O)[C@@H](C)[C@@H](O)[C@@H](C)[C@H](OC(C)=O)[C@@H]1C  IC50 (NF54): 240 nM
Cc1[nH]c(/C=C2\N=C(c3ccc[nH]3)C=C2OC(C)C)cc1Cc1ccc(Cl)cc1  IC50 (SYBR Green; D6; 72 h): 3.75 nM
COc1cc(/C=C/C(=O)/C=C/c2ccc(O)c(OC)c2)ccc1O  EC50 (3D7): 150 nM
Cc1ccc(N(C)c2ccc(NC(=O)CN(C)c3ccccc3N3CCCC3=O)c(F)c2)cc1  EC50 (3D7; 72 h): 3 nM
CCC1=C(CC)/C(=C/c2cc(-c3ccc(OC(F)(F)F)cc3)c(C)[nH]2)N=C1c1ccc[nH]1  IC50 (SYBR Green; D6; 72 h): > 2500 nM
Cc1ccc(N(C)c2ccc(NC(=O)CN(C)c3cc(F)ccc3N3CCCC3=O)cc2)cc1  EC50 (3D7; 72 h): 34 nM
COc1cc(/C=C/C(=O)C(=Cc2cccc(O)c2)C(=O)/C=C/c2ccc(O)c(OC)c2)ccc1O  EC50 (3D7): 1150 nM
Cc1nnc(-c2ccc3ccn(CC(=O)Nc4cccnc4)c3c2)o1  EC50 (3D7; 72 h): 4250 to 4780 nM
COC1=CC(c2ccc[nH]2)=N/C1=C\c1[nH]c(C)cc1Cc1ccc(OC(F)(F)F)cc1  IC50 (SYBR Green; D6; 72 h): 2.48 nM
Cc1ccc(N(c2ccc(NC(=O)CN(C)c3ccccc3N3CCCC3=O)cc2)C(C)C)cc1  EC50 (3D7; 72 h): 5 nM
C[C@H]1Cc2c([nH]c3cc(Cl)c(F)cc23)[C@@]2(N1)C(=O)Nc1ccc(Cl)cc12  EC50 (3D7; 72 h): 0.7 nM
Cc1ccc(N(C)c2ccc(NC(=O)CN(C)c3ccccc3N3CCCC3=O)cc2)nc1  EC50 (3D7; 72 h): 4000 nM
CCOC1=CC(c2ccc[nH]2)=N/C1=C\c1cc(Cc2ccc(OC(F)(F)F)cc2)c(C)[nH]1  IC50 (SYBR Green; D6; 72 h): 6.89 nM
Cc1cc2ccc(-c3cnn(C)c3)cc2n1CC(=O)Nc1ccccc1Cl  EC50 (3D7; 72 h): 603 nM
COC1=CC(c2ccc[nH]2)=N/C1=C\c1[nH]c(-c2ccc(OC)cc2)cc1-c1ccc(OC)cc1  IC50 (SYBR Green; D6; 72 h): 31.2 nM
O=C(CNc1ccccc1N1CCCC1=O)Nc1ccc(Oc2ccccc2)cc1  EC50 (3D7; 72 h): > 10000 nM
CCN(CC)CCCC(C)Nc1ccnc2cc(Cl)ccc12 (stereo not drawn)  EC50 (3D7): 8 nM
CC1=C(C)/C(=C/c2[nH]c(Cc3ccc(Cl)cc3)cc2Cc2ccc(Cl)cc2)N=C1c1ccc[nH]1  IC50 (SYBR Green; D6; 72 h): > 2500 nM
